Laboratory results taken from ChEMBL document CHEMBL1157731, “Novel KCNQ2/Q3 agonists as potential therapeutics for epilepsy and neuropathic pain” (J Med Chem, 2010).

Key:
Rattus norvegicus = species: Rattus norvegicus; test: Displacement of [125I]peptide YY from neuropeptide Y receptor in rat cerebral cortex at 10 uM; format: tissue-based
[1] = target: T1, Endothelin-1 receptor (Homo sapiens) (UniProt P25101); test: Displacement of [125I]endothelin-1 from human recombinant endothelin A receptor expressed in CHO cells; format: cell-based
T1 sequence (whole entry): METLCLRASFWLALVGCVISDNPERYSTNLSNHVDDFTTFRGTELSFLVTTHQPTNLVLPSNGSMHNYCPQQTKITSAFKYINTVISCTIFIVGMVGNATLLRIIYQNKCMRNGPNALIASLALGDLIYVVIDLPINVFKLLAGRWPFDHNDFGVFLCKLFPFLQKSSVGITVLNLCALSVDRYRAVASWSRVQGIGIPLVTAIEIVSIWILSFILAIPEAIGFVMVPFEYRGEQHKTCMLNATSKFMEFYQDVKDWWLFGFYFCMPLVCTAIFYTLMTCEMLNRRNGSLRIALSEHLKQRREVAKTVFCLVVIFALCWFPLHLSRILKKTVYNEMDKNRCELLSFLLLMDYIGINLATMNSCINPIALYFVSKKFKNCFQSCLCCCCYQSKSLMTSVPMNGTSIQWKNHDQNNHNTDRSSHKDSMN

Mus musculus = test: Anticonvulsant activity against maximal electroshock-induced seizures in po dosed CD1 mouse model treated 30 mins before electroshock application; format: functional, organism-based
In short: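 Male CD-1 mice dosed po (10 mL/kg in 5% DMSO/95% of 0.5% HPMC/1% Tween 80) 30 min before corneal electroshock at 50 mA for 0.2 s, with 1% proparacaine in each eye. Latency to hindlimb extension recorded to 0.1 s. No extension within 6 s scored as protected (latency 6 s). Reported as protected/tested (8 per group), or EC50 derived from latency scores.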

[2] = target: Beta-1 adrenergic receptor (Homo sapiens) (UniProt P08588); test: Displacement of [3H](-)CGP12177 from human recombinant beta 1 adrenergic receptor expressed in HEK293 cells at 10 uM; format: cell-based
Sequence of Beta-1 adrenergic receptor (Homo sapiens) (P08588 whole entry, looked up): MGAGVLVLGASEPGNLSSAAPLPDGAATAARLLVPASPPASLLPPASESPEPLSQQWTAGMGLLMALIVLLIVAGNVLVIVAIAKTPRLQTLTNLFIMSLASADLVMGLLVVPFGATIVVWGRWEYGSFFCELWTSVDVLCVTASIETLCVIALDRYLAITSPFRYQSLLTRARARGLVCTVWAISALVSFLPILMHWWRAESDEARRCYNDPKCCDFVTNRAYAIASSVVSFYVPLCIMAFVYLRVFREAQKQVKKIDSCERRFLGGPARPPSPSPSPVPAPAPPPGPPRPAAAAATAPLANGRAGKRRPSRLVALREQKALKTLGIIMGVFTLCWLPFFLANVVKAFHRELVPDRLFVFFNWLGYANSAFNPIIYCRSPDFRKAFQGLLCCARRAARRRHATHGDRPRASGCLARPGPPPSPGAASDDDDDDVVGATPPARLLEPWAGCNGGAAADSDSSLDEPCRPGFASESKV

[3] = target: T2, Glucocorticoid receptor (Homo sapiens) (UniProt P04150); test: Binding affinity to glucocorticoid receptor at 10 uM by displacement assay
T2 sequence (whole entry): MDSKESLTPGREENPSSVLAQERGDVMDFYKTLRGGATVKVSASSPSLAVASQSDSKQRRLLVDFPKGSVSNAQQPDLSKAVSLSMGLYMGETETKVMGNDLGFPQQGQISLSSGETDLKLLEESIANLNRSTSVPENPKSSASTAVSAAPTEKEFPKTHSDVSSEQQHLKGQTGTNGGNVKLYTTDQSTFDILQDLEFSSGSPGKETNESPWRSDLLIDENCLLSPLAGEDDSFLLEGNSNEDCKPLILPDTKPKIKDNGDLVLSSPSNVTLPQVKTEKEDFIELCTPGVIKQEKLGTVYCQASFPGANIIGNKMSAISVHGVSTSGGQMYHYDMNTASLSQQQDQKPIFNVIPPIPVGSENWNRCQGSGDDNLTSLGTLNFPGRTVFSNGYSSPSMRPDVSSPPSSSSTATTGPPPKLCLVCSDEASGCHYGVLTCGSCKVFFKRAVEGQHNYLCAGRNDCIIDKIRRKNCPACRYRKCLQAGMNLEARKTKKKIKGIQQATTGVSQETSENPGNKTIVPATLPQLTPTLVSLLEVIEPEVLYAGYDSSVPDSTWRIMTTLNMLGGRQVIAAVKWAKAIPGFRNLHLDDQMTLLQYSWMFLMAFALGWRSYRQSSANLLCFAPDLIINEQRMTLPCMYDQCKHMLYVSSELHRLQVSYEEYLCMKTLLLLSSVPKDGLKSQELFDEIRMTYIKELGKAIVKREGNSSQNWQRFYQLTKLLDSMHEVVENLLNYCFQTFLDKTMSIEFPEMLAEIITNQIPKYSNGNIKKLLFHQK

[4] = target: Sodium-dependent serotonin transporter (Homo sapiens) (UniProt P31645); test: (§1) Binding affinity to SERT at 10 uM by displacement assay
Sequence of Sodium-dependent serotonin transporter (Homo sapiens) (P31645 whole entry, looked up): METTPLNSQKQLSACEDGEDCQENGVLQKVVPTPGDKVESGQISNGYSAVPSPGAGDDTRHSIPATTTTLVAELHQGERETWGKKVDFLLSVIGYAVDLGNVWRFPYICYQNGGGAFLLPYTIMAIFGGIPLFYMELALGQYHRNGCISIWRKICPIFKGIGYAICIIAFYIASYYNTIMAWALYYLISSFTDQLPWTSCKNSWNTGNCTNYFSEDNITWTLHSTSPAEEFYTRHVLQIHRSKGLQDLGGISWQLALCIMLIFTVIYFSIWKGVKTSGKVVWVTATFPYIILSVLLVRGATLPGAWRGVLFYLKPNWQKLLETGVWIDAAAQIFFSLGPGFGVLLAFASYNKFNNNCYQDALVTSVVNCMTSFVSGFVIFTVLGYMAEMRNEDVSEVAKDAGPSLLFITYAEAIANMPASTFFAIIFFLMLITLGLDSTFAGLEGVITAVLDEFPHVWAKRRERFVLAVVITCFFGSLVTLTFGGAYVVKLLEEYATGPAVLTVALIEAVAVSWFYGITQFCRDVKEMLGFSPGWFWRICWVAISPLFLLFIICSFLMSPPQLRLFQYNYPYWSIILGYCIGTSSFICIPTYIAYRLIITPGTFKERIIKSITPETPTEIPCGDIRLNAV

[5] = target: 5-hydroxytryptamine receptor 1B (Homo sapiens) (UniProt P28222); test: Displacement of radioligand from 5HT1B receptor at 10 uM by displacement assay
Sequence of 5-hydroxytryptamine receptor 1B (Homo sapiens) (P28222 whole entry): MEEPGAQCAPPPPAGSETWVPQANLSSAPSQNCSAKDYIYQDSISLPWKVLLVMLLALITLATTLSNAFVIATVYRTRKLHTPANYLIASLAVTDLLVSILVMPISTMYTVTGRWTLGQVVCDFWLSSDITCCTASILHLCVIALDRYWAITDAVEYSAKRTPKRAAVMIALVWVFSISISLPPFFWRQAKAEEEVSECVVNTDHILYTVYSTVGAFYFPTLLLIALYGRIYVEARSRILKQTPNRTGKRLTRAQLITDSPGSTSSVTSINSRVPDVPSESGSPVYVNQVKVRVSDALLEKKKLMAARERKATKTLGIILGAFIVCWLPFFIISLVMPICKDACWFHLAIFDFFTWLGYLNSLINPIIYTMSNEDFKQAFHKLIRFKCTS

[6] = target: T3, B2 bradykinin receptor (Homo sapiens) (UniProt P30411); test: Displacement of [3H]bradykinin from human recombinant bradykinin B2 receptor expressed in CHO cells; format: cell-based
T3 sequence (whole entry): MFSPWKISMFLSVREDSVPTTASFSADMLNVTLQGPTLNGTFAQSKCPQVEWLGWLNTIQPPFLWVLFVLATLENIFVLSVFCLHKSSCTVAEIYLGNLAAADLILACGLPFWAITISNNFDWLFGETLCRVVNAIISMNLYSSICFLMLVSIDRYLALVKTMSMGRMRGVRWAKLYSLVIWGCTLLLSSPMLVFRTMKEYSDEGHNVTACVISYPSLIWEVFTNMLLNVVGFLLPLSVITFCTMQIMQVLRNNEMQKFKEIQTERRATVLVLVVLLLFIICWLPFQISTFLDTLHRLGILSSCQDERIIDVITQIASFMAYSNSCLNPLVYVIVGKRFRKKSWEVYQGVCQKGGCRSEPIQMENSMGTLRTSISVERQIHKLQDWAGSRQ

[7] = target: T4, Type-1 angiotensin II receptor (Homo sapiens) (UniProt P30556); test: Displacement of [125I][Sar1,Ile8]-AT2 from human recombinant AT1 angiotensin receptor expressed in HEK293 cells at 10 uM; format: cell-based
T4 sequence (whole entry): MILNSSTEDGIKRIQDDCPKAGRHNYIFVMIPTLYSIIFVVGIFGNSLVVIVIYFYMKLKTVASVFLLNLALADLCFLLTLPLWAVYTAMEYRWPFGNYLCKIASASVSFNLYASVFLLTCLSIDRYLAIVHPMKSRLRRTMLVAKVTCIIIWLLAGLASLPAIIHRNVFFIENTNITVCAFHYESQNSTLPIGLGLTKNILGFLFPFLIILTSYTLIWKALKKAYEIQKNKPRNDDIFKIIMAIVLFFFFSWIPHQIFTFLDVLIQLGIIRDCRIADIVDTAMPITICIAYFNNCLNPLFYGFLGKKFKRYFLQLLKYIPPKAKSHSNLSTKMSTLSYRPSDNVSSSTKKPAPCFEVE

[8] = Displacement of radioligand from NMDA receptor at 10 uM
[9] = target: Sodium-dependent dopamine transporter (Homo sapiens) (UniProt Q01959); test: Binding affinity to DAT at 10 uM by displacement assay
Sequence of Sodium-dependent dopamine transporter (Homo sapiens) (Q01959 whole entry): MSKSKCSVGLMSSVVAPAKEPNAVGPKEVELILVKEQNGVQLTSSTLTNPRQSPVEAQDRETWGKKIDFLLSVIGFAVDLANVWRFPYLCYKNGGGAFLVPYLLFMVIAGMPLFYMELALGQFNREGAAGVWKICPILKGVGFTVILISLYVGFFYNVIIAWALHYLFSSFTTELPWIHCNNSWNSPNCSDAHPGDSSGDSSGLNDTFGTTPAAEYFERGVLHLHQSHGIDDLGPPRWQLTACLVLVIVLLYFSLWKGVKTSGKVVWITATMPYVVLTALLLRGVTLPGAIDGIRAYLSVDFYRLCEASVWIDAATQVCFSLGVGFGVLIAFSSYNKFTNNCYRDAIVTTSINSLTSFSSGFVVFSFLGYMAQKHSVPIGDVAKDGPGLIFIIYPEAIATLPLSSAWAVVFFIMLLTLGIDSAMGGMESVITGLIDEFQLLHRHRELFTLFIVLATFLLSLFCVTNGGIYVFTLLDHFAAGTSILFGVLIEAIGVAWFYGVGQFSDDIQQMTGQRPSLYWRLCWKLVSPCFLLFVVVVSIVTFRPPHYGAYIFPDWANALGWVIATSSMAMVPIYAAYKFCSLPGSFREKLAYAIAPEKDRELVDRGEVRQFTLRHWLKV

[10] = target: Sodium-dependent serotonin transporter (Homo sapiens) (UniProt P31645); test: as §1; remark: listed apart in the source

Work on `CC(C)OC(=O)N/N=c1\sc2cc(OC(F)(F)F)ccc2n1C` yielded an Activity (Rattus norvegicus) of 0%, an Activity [1] of 0% and an EC50 (Mus musculus) of 8.8 mg/kg. It also gave an Activity [2] of 11%, an Activity [3] of 0% and an Activity [4] of 14%. It also gave an Activity [5] of 0%, an Activity [6] of 0% and an Activity [7] of 14%. The Activity [8] was 0%, the Activity [9] was 0% and the Activity [10] was 16%.
For `Cn1/c(=N/NC(=O)CC2CCCC2)sc2cc(OC(F)(F)F)ccc21`, the Activity (Rattus norvegicus) was 33%, the Activity [1] was 0% and the EC50 (Mus musculus) was < 10 mg/kg. It also gave an Activity [2] of 0%, an Activity [3] of 14% and an Activity [4] of 20%. For the same compound, the Activity [5] was 0%, the Activity [6] was 49% and the Activity [7] was 18%. It also gave an Activity [8] of 0%, an Activity [9] of 21% and an Activity [10] of 50%.
For `Cn1/c(=N/NC(=O)CC(C)(C)C)sc2cc(OC(F)(F)F)ccc21`, the Activity (Rattus norvegicus) was 0%, the Activity [1] was 0% and the EC50 (Mus musculus) was 4.4 mg/kg. The Activity [2] was 0%, the Activity [3] was 0% and the Activity [4] was 0%. It also gave an Activity [5] of 0%, an Activity [6] of 0% and an Activity [7] of 0%. For the same compound, the Activity [8] was 0%, the Activity [9] was 0% and the Activity [10] was 20%.
